Measurements published in paper PMC4398643 (Analytical biochemistry, 2015).

Molecular target: T1, 15-LOX-2 (Homo sapiens, UniProt O15296)
T1 sequence (O15296 1-676): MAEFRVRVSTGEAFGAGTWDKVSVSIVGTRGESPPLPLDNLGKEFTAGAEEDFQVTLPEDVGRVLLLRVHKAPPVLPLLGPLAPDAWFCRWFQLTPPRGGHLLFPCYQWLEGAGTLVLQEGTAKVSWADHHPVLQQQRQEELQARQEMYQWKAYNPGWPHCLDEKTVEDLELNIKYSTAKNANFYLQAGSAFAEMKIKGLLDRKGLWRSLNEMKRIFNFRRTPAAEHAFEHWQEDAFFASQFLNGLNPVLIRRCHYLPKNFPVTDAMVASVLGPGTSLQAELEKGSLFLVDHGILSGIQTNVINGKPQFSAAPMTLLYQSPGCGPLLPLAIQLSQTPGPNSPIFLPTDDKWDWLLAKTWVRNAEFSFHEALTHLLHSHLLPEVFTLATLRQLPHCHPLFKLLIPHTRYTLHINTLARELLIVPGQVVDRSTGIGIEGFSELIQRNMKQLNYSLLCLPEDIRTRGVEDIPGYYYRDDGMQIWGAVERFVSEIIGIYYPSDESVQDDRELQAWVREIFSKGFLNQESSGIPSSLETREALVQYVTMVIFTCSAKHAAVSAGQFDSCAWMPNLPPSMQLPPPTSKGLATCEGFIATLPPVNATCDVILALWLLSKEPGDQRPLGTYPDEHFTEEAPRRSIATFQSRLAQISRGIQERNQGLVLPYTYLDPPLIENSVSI
Test: 96-well allosteric effector assay
Format: biochemical
Details: for AA/GLA ratio (15-HETE/13-HOTrE(γ) peak area ratio): 4 µM AA and 16 µM GLA, ratio without effector 2.3 ± 0.1
Outline: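 15-LOX-2 (~150 nM final) is preincubated 30 s with the perdeuterated effector in 50 mM ammonium bicarbonate, pH 7.5, with 0.01% PPS detergent in 96-well plates. Turnover uses AA:GLA at 1:4 (20 µM total substrate), kept below 20% conversion. Plates are held at 4° C during HPLC-MS analysis, with products identified by MS/MS. The substrate preference is the 15-HETE/13-HOTrE(γ) peak-area ratio.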

- AA/GLA ratio (15-HETE/13-HOTrE(γ) peak area ratio) (10 µM d30-13-HODE): 1.4 ± 0.1
- AA/GLA ratio (15-HETE/13-HOTrE(γ) peak area ratio) (20 µM d30-13-HODE): 1.1 ± 0.1
SMILES: [2H]C(C([2H])=C([2H])C([2H])(O)C([2H])([2H])C([2H])([2H])C([2H])([2H])C([2H])([2H])C([2H])([2H])[2H])=C([2H])C([2H])([2H])C([2H])([2H])C([2H])([2H])C([2H])([2H])C([2H])([2H])C([2H])([2H])C([2H])([2H])C(=O)O (stereo not drawn) [d30-13-HODE]
- effect on AA and GLA catalysis (based on standard curve for AA and GLA products, data not shown): reducing AA catalysis, but not affecting GLA catalysis significantly
